{"data": "Results pooled from the literature", "target": "STE20/SPS1-related proline-alanine-rich protein kinase (STK39, Homo sapiens, UniProt Q9UEW8)", "note": "Compare with care: the assays were run in different laboratories."}
{"SMILES": "N#CC1(c2ccccn2)CCN(Cc2cc(C(=O)O)c(=O)n3ccccc23)CC1", "test": "cell-free assay, competition with immobilised ligand", "setting": "1 µM", "quantity": "remaining binding", "result": "56%"}
{"SMILES": "COc1cc(Nc2ncc(F)c(Nc3ccc4c(n3)NC(=O)C(C)(C)O4)n2)cc(OC)c1OC", "test": "binding", "setting": "10 µM", "quantity": "inhibition", "result": "65%"}
{"SMILES": "COc1ncccc1-c1cnn2ccc(N3CCN(C(=O)OC(C)C)CC3)nc12", "test": "binding, competition with immobilised ligand", "setting": "1 µM", "quantity": "remaining binding", "result": "88%"}
{"SMILES": "Nc1ncc(-c2nc(N3CCOCC3)nc(N3CCOCC3)n2)c(C(F)F)n1", "test": "binding, competition with immobilised ligand", "setting": "10 µM", "quantity": "remaining binding", "result": "70%"}
{"SMILES": "O=c1[nH]c2ccccc2n1C1CCN(Cc2ccc(-c3[nH]c4cc5ncnc5cc4nc3-c3ccccc3)cc2)CC1", "test": "cell-free assay", "setting": "0.5 µM", "quantity": "remaining signal", "result": "98.2%"}
{"SMILES": "Cc1nn(C)cc1-c1nc2c(N3CCN(Cc4ccc(Cl)cc4)CC3)c(Cl)cnc2[nH]1", "test": "binding, competition with immobilised ligand", "setting": "1 µM", "quantity": "remaining binding", "result": "100%"}
{"SMILES": "CC(C)(C)c1cc(C=C(C#N)C#N)cc(Br)c1O", "test": "enzyme activity, inhibitor", "setting": "0.5 µM", "quantity": "remaining activity", "result": "87.6%"}
{"SMILES": "Cn1cncc1[C@](O)(COc1ccc(C#N)cc1-c1ccc(OC(F)(F)F)cc1)c1ccc(C#N)cc1", "test": "cell-free assay, competition with immobilised ligand", "setting": "1 µM", "quantity": "remaining binding", "result": "50%"}
